TRPC4 block: blocks the mouse TRPC4 cation channel; Q9QUQ5; HEK293 TRPC4beta/mu-opioid, DAMGO-evoked Fluo4 calcium flux; stronger effect = lower value; B-score at 10 µM; 300,000 tested, 0.39% active; AID 2247;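 active means B-score over 3 SD under the library average, no early fluorescence shift, positive overall ratio signal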
Target sequence (Q9QUQ5 whole entry, looked up): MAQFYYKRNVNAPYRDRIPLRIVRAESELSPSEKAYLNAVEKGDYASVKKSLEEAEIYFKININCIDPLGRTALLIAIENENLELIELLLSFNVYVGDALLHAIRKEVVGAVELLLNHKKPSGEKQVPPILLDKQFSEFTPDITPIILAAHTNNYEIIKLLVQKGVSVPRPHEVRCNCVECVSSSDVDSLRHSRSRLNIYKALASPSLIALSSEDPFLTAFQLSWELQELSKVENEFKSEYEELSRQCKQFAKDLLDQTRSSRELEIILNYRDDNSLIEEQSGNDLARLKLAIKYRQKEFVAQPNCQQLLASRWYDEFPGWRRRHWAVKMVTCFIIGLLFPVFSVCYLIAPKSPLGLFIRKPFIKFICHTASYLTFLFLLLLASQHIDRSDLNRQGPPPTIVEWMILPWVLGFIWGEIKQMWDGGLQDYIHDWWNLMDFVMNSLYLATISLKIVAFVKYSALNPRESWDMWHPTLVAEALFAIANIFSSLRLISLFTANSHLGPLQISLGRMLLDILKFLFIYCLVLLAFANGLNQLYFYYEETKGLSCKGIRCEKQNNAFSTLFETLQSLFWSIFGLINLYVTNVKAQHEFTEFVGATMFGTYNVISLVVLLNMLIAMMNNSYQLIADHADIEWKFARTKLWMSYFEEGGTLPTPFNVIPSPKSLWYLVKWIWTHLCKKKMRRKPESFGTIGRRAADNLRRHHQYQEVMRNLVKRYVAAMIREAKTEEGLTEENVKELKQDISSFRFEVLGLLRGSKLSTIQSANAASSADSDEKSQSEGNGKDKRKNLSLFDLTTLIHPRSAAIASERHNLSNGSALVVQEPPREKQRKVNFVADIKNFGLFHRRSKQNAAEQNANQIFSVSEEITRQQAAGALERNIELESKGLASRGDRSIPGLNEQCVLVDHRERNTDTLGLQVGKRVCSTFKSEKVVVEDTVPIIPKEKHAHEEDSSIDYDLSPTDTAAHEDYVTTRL
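Material: HEK293 cells with stable TRPC4beta plus mu-opioid receptor expression / Probe or stimulus: DAMGO in two steps, submaximal then maximal / Compound: single concentration per test compound / Technique: kinetic Fluo4 fluorescence imaging of calcium influx / Read-out: per-well B score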
TRPC4 potent: allosterically enhances the mouse TRPC4 cation channel | 310,000 tested, 0.42% active | B-score at 10 µM | HEK293 TRPC4beta/mu-opioid, DAMGO EC20, Fluo-4 Ca2+ flux; stronger effect = higher value;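 active means B-score of calcium response area above 5 SD of library B-scores, with initial fluorescence ratio within 5 SD of library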;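 further: B-score of integrated fluorescence ratio over time as area under calcium response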
TRPC6 act: mouse TRPC6 channel activation | HEK293-TRPC6 membrane potential dye fluorescence; stronger effect = higher value | B-score at 10 µM | 310,000 tested, 0.13% active;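 active means B-score of the integrated fluorescence ratio above library mean plus 3 SD, and starting fluorescence ratio within library mean plus 5 SD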;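 further: higher score means more depolarization so channel activation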
TRPC6 inh: inhibitors of mouse TRPC6 channel. Q61143. HEK293-TRPC6, membrane potential dye, ACh-evoked depolarization; stronger effect = lower value. B-score at 10 µM. 310,000 tested, 1.1% active;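 active means B-score under library mean minus 3 SD, initial fluorescence not abnormally high, positive integrated signal ratio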;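 further: B-score derived from integrated fluorescence ratio over the kinetic read; more negative B-score means stronger inhibition of depolarization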
TRPC4 agonist: activators of mouse TRPC4 channel; 310,000 tested, 0.49% active; B-score at 10 µM; HEK293 TRPC4beta/mu-opioid, Fluo4 calcium fluorescence; stronger effect = higher value; AID 2237; Q9QUQ5;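 active means B-score above 5 SD of library B-scores, and initial fluorescence ratio not above library mean plus 5 SD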;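 further: positive B-score marks a calcium rise read as TRPC4 activation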
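Assay system: HEK293 cells stably co-expressing mouse TRPC4beta and mu-opioid receptor / Timing: Fluo4 dye loading 45 min at room temperature, 110 s recording / Signal: Fluo4 calcium-sensitive dye fluorescence, kinetic, 1 Hz baseline / Read-out: integrated baseline-normalised fluorescence ratio, converted to per-well B score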
Starred values were filed as active, the others as inactive; i = inactive. The list is not random: actives were taken first. Their share in the collection is about 2.3%.

SMILES | TRPC4 block | TRPC4 potent | TRPC6 act | TRPC6 inh | TRPC4 agonist
Cc1ccc(C)c2[nH]c(=O)c(C(c3nnnn3Cc3ccco3)N3CCc4ccccc4C3)cc12 (stereo not drawn) | i | 11* | i | i | i
CCOc1ccccc1N1C(=O)c2ccc(S(=O)(=O)c3ccc(C(=O)O)cc3)cc2C1=O | i | i | i | i | i
Cc1c(C)n(-c2ccccc2)c2ncnc(NCCCN(C)C)c12 | i | i | i | i | i
CN(C)CCOC(=O)c1ccc2c(c1)S(=O)(=O)c1ccccc1C2=O | i | i | i | i | i
CCNc1nc(NCC)n2c(SCC(=O)Nc3ccccc3[N+](=O)[O-])nnc2n1 | i | i | i | i | i
CC(C)c1ccc(C(=O)N2CCN(c3cnn(C)c(=O)c3Cl)CC2)cc1 | i | i | i | i | i
Cc1onc(-c2ccccc2)c1C(=O)NC(=S)NNC(=O)c1ccco1 | i | i | i | i | 84*
CCOC(=O)c1ccc2nc(C)cc(Nc3cccc(C(=O)O)c3)c2c1 | i | i | i | i | i
CN1C(=O)C2(Nc3ccccc3-c3nc4ccccc4n32)c2ccccc21 (stereo not drawn) | -6* | i | i | i | i
O=C1CCN(S(=O)(=O)c2ccc(Cl)cc2)CCN1 | i | i | i | i | i
Cc1ccc(C(=O)C(c2ccccc2)N2Cc3ccccc3C2=N)cc1 (stereo not drawn) | i | i | i | i | 210*
CCN(CC)CCCNC(=S)N1CCN(c2nc3ccccc3n2CC)CC1 | i | 15* | i | i | i
CN(C(=O)COC(=O)CCC(=O)c1ccc(Cl)cc1)c1c(N)n(Cc2ccccc2)c(=O)[nH]c1=O | i | i | i | i | i
Cc1cccc(OCC(=O)NCC(=O)N/N=C/c2c(C)[nH]c3ccccc23)c1 | i | i | i | i | i
Cc1ccc(-c2cc(-c3ccccc3)nc(NN)n2)cc1 | i | 12* | i | i | i
Cc1ccc(C)c(NC(=O)C(=O)NCC2CCCN2S(=O)(=O)c2cccs2)c1 (stereo not drawn) | i | i | i | i | i
Cc1ccc(NC(=O)CN2CCc3ccccc3C2)cc1F | -7* | i | i | i | i
CC(OC(=O)c1cccs1)C(=O)NC1CC1 (stereo not drawn) | i | i | i | i | i
CC(C)c1nnc(NC(=O)CCC(=O)N2CCN(Cc3ccccc3)CC2)s1 | i | 12* | i | i | i
CCOC(=O)C1CCCN(C2=C(NS(=O)(=O)c3ccc(Br)cc3)C(=O)c3ccccc3C2=O)C1 (stereo not drawn) | i | i | i | i | i
COc1cc(OC)c(CN2CCC(Cc3ccccc3)CC2)cc1Br | i | i | i | i | 108*
CN1C2CCC1CC(N(CCc1ccccc1)C(=O)c1ccc(Cl)cc1)C2 (stereo not drawn) | i | i | i | i | i
Cc1ccc(S(=O)(=O)NC(C)(C)C)cc1C(=O)OCC(=O)N1CCCC1=O | i | i | i | i | i
CC(=O)OCC1O[C@@H](O[C@@H]2C[C@H]3C(C)(C)[C@H](OC(C)=O)CC[C@]3(C)[C@H]3CC[C@]45C[C@]4(CC[C@H]5[C@@H](C)C[C@@H](O)[C@H](O)C(C)(C)O)[C@@]32C)[C@H](O)[C@@H](O)[C@@H]1O (stereo partly drawn) | i | i | i | i | 110*
N=c1c2c(ncn1Cc1ccco1)Oc1c(ccc3ccccc13)C2c1ccccc1 (stereo not drawn) | i | i | i | i | i
SMILES | TRPC4 block | TRPC4 potent | TRPC6 act | TRPC6 inh | TRPC4 agonist
Cc1c2ccccc2nc2c(F)c(N(C)C)c(F)c(F)c12 | i | i | i | i | i
CCOc1ccc(CN2CCNC(=O)C2CC(=O)NCCc2ccccn2)cc1 (stereo not drawn) | i | i | i | i | 112*
CN1CCN(Cc2nc3c(c(=O)[nH]c(=O)n3C)n2CCc2ccccc2)CC1 | i | i | i | i | i
Cc1cccc(CN2CCCC(C(=O)N3CCc4ccccc4C3)C2)c1 (stereo not drawn) | i | i | i | i | 70*
Cc1cccc(C(=O)NC(=S)NNC(=O)Cc2ccccc2)c1 | i | i | i | i | 219*
Cc1cc(/C=C(/C#N)C(=O)O)c(C)n1-c1cccc2ccccc12 | i | i | i | i | i
COc1ccc(C2C(C#N)=C(N)N(c3sc4c(c3C#N)CCCC4)C3=C2C(=O)CC(C)(C)C3)cc1 (stereo not drawn) | -5* | i | i | i | i
CC1(CO)COC(c2ccccc2)=N1 (stereo not drawn) | i | i | i | i | i
O=C(Nc1ccc(CN2CCOCC2)cc1)c1ccc(-c2cccc([N+](=O)[O-])c2)o1 | i | i | i | i | i
OC(CNCCc1ccc(C(F)(F)F)cc1)COc1ccc2ccccc2c1 (stereo not drawn) | i | 24* | i | i | i
CCOc1ccc(N=CNc2ccc(OCC)cc2)cc1 | i | 15* | i | i | i
Cc1ccccc1C(=O)Nc1cc(S(=O)(=O)N2CCCCC2)ccc1N1CCN(C)CC1 | i | 11* | i | i | i
Cc1cccc(NC(=O)CS(=O)(=O)Cc2ccccc2)n1 | i | i | i | i | 53*
Cn1c2ccccc2c(=O)c2c(=O)n(C3CCCCC3)c(-c3ccco3)nc21 | i | i | i | i | 116*
COc1ccccc1OCCCCn1c(C(C)O)nc2ccccc21 (stereo not drawn) | i | i | i | i | i
O=C(CCCn1c(=O)[nH]c2cc(Cl)ccc2c1=O)NCCCN1CCN(c2ccc(F)cc2)CC1 | i | i | i | i | i
O=C(c1cccc(S(=O)(=O)N2CCc3ccccc32)c1)N1CCN(c2ccccn2)CC1 | i | i | 16* | i | i
CN1CCC(NC(=O)c2ccncc2)CC1 | i | i | i | i | i
COc1ccc(CC(=O)Nc2ccccc2Oc2ccccc2)cc1 | -6* | i | i | i | i
OCC1(CCCc2ccccc2)CCN(Cc2ccc(F)cc2)CC1 | i | i | i | i | i
Cc1cc(C)c(OCC(=O)NCC(C)(C)N2CCOCC2)c(C)c1 | i | i | i | i | i
Cc1nc2ccccc2n1Cc1ccccc1 | i | i | i | i | i
COc1ccc(C[C@H]2CN3C(=NC[C@@H]3Cc3ccccc3)N2CCNC(=O)c2ccc(C)c(Br)c2)cc1 | i | i | i | i | 48*
